Experimental data of several laboratories.
Compare with care: the assays were run in different laboratories.
AGTR2: Type-2 angiotensin II receptor (AGTR2, Homo sapiens, UniProt P50052)
Adora2a: Adenosine receptor A2a (Adora2a, Rattus norvegicus, UniProt P30543)

| Compound | target | assay | test system | conditions | Ki [µM] |
| --- | --- | --- | --- | --- | --- |
| CCC(C)[C@H](NC(=O)c1cccc(C(=O)N(C)Cc2ccccc2)c1)C(=O)O (stereo in doubt) | AGTR2 | ligand displacement in cells, radioligand | – | – | 9 |
| Cc1nc2cc(OCCCCN3CCN(c4cccc(Cl)c4Cl)CC3)ccc2s1 | Sodium-dependent serotonin transporter (SLC6A4, Homo sapiens, UniProt P31645) | ligand displacement, radioligand | – | – | 0.34 |
| Cc1cccc(CSc2nc(N)c(C#N)c(-c3cccc(O)c3)c2C#N)n1 | Adora2a | ligand displacement, radioligand | – | cell membranes | 0.0206 |
| CCC(C)[C@H](NC(=O)c1cccc(C(=O)N(CC)Cc2ccccc2)c1)C(=O)O (stereo in doubt) | AGTR2 | ligand displacement in cells, radioligand | – | – | 11 |
| CC(C)CN1CCCn2c1nc1c2c(=O)n(C)c(=O)n1C | Adora2a | ligand displacement, radioligand | – | cell membranes | 0.87 |
| COc1cccc(-c2c(C#N)c(N)nc(SCc3cccc(C)n3)c2C#N)c1 | Adora2a | ligand displacement, radioligand | – | cell membranes | 0.0483 |
| CCC(C)N1CCCn2c1nc1c2c(=O)n(C)c(=O)n1C (centres unmarked) | Adora2a | ligand displacement, radioligand | – | cell membranes | 4.64 |
| Fc1ccc(C2=Nn3c(nnc3-c3cccc(Br)c3)SC2)cc1 | Urease (Canavalia ensiformis, UniProt P07374) | enzyme activity, inhibitor | – | – | 3.62 |
| Cc1cc(C)c2c(c1)[C@@H](N(Cc1cc(C(F)(F)F)cc(C(F)(F)F)c1)c1nnn(C)n1)CCCN2C[C@H]1CC[C@H](C(=O)O)CC1 | Cytochrome P450 2B6 (CYP2B6, Homo sapiens, UniProt P20813) | enzyme activity, inhibitor | human, liver microsomes | pH 7.4 | 6.3 |
| CC(C)N1CCCn2c1nc1c2c(=O)n(C)c(=O)n1C | Adora2a | ligand displacement, radioligand | – | cell membranes | 4.95 |
| CCc1ccc(C(=O)N[C@H](C(=O)O)C(C)CC)cc1C(=O)N(CC)CC (stereo in doubt) | AGTR2 | ligand displacement in cells, radioligand | – | – | 10 |
| COc1ccc(-c2c(C#N)c(N)nc(SCC(N)=O)c2C#N)cc1 | Adora2a | ligand displacement, radioligand | – | cell membranes | 1.47 |
| CCC(C)[C@H](NC(=O)c1ccc(C(=O)N(C)Cc2ccccc2)cc1)C(=O)O (stereo in doubt) | AGTR2 | ligand displacement in cells, radioligand | – | – | > 100 |
| C=CCN1CCCn2c1nc1c2c(=O)n(C)c(=O)n1C | Adora2a | ligand displacement, radioligand | – | cell membranes | 2.62 |
| COc1cccc(-c2c(C#N)c(N)nc(SCC(N)=O)c2C#N)c1 | Adora2a | ligand displacement, radioligand | – | cell membranes | 1.2 |
| CCC(C)[C@H](NC(=O)c1ccc(C)c(C(=O)N(Cc2ccccc2)Cc2ccccc2)c1)C(=O)O (stereo in doubt) | AGTR2 | ligand displacement in cells, radioligand | – | – | 2.5 |
| CC(C)CC(C)N1CCCn2c1nc1c2c(=O)n(C)c(=O)n1C (centres unmarked) | Adora2a | ligand displacement, radioligand | – | cell membranes | 5.37 |
